# Screening results: PubChem BioAssay, several laboratories
# CYP2C9 inhib: blocks human cytochrome P450 2C9; inhibition, % at 5 µM; CYP2C9 Supersomes, luciferin-H conversion, luminescence; P11712; hit rate 20% among 96,000;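 active = blocking of liver enzyme CYP2C9 beyond about 50% at 5 µM, limit read from the data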
# Target sequence (P11712 whole entry, looked up): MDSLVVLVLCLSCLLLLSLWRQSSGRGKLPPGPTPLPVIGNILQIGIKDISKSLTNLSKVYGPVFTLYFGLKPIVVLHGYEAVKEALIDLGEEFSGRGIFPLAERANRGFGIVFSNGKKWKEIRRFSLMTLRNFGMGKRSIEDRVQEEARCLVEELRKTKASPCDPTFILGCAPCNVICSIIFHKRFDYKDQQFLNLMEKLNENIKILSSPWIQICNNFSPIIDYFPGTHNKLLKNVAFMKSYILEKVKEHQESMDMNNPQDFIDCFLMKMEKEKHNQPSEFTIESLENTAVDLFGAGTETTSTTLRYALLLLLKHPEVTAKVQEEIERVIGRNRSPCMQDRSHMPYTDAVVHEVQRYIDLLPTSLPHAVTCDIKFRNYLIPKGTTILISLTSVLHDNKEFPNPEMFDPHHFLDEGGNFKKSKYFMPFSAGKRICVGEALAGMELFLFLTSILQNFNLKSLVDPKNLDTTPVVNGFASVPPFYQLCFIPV
# Cav32 inh: blocks human Cav3.2 T-type calcium channel; O95180; Cav3.2-expressing cells, Fluo-4 calcium fluorescence FDSS; hits give low values; B-score at 10 µM; hit rate 4% among 100,000; AID 449739;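 active = single-dose well whose peak fluorescence ratio is a statistical outlier from its plate by either plate-standardised score or position-corrected B-score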
# Rev-RRE block: HIV Rev-RRE protein-RNA interaction inhibition | Rev peptide-RRE RNA binding, FRET | inhibition, % at 8 µM | hit rate 0.79% among 97,000 | AID 704;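 active = inhibition above the screen-wide mean plus 3 SD, cut at about 35% in these data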;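 also: 0% = median DMSO wells and 100% = median Neomycin B control wells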
#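 Assay system: Rev peptide and RRE RNA, both fluorescently labelled; times: 5 min preincubation and 15 min binding, 25 °C; detection: FRET, ex 480 nm, em 540 and 671 nm; read-out basis: % inhibition from 671/540 nm acceptor-to-donor ratio, scaled between controls; benchmarks: DMSO low control, neomycin B high control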
# CYP2C19 inhib: blocks human cytochrome P450 2C19; hit rate 21% among 96,000; CYP2C19 Supersomes, luciferin-H EGE luminescence, 30 min; P33261; inhibition, % at 5 µM;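 active = CYP2C19 inhibition above a set limit at 5 µM in the primary screen, cut at about 50% in these data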;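 also: plate controls were negative control wells for no effect and 2.5 mM tranylcypromine positive control for full effect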
# CYP2C9 activ: activators of human CYP2C9. P11712. recombinant CYP2C9, luciferin-H conversion, luminescence; hits give high values; factor 1 = untreated enzyme, 0 = blocked. activation factor at 5 µM. hit rate 1.4% among 96,000;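 active = activation factor of 2 or more for CYP2C9 at a 5 µM dose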;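 also: 0 = sulfaphenazole-blocked wells and 1 = vehicle-only wells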
# CYP2C19 activ: cytochrome P450 2C19 (human) activation. recombinant CYP2C19, luciferin-H EGE luminescence; hits give high values; 0 = fully inhibited enzyme, 1 = untreated enzyme. 96,000 tested, under 10 active. activation factor at 5 µM;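 active = activation factor of at least 2 at 5 µM in the primary screen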;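 also: 0 = wells with 2.5 mM tranylcypromine and 1 = vehicle-only wells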
# Numbers without * were called inactive; x = no result given. Rows were chosen to be rich in hits. Some 27% of all compounds tested hit in one or more screens of this group.
SMILES,CYP2C9 inhib,Cav32 inh,Rev-RRE block,CYP2C19 inhib,CYP2C9 activ,CYP2C19 activ
Fc1cccc(Cl)c1CNCc1ccccc1Cl,30,0.96,-2,86*,0.7,0.1
Fc1ccccc1Cn1nnc(-c2ccc3c(c2)OCO3)n1,58*,-1.7,16,76*,0.4,0.2
Nc1nonc1NC(=O)CSc1nc2ccccc2s1,8,-1.2,5,79*,0.9,0.2
CCOc1ccccc1-c1nc2c(s1)CCc1onc(-c3ccc(OC)cc3)c1-2,x,-0.017,x,x,x,x
CCOc1cccc(N2C(=O)CC(NCc3ccc(S(N)(=O)=O)cc3)C2=O)c1 (stereo unspecified),-9,-0.34,1,-12,1.1,1.1
Cc1ccc(OCC(=O)NCC(=O)n2nc(C)cc2C)cc1,-128,x,6,48,2.3*,0.5
CCn1c(=NC(=O)CSCC(=O)Nc2nccs2)sc2ccccc21,84*,0.33,8,92*,0.2,0.1
COc1ccc(C(=O)C(c2ccccc2)N2CCOCC2)cc1 (stereo unspecified),-40,-0.01,7,35,1.4,0.6
O=C(COc1nncc2ccccc12)NCCC1=CCCCC1,-4,0.45,2,36,1,0.6
O=C(Nc1nc(=O)c2ccccc2s1)c1ccc(Cl)cc1,39,-0.36,-1,62*,0.6,0.4
O=S(=O)(Nc1cccnc1Cl)c1ccc2c(c1)OCCO2,20,0.44,6,22,0.8,0.8
COc1ccc(C2=CSC3=C(C(=O)c4cccc(S(=O)(=O)N(C)C)c4)CCN23)cc1,64*,-0.83,10,86*,0.4,0.1
COc1cc(CNCc2cccs2)ccc1OCC(N)=O,14,-1.9,1,2,0.9,1
Cn1cc(-c2nnnn2-c2ccc(Cl)cc2)c(=O)c2ccccc21,4,-0.12,2,20,1,0.8
Cc1cccc(-c2noc(CCC(=O)NCC3CCCO3)n2)c1 (stereo unspecified),-12,0.46,-1,60*,1.1,0.4
CNC(=O)C1CC(=O)N(CCc2ccc(OC)cc2)C(=Nc2ccc(OC)cc2)S1 (stereo unspecified),x,-2.6,8,x,x,x
COC(=O)c1scc(C)c1N/N=C(\C)c1cc(F)c(Cl)cc1F,-10,-0.52,5,-17,1.1,1.2
COc1ccc(C(=O)N2CCN(c3ccc(C)cc3)CC2)cc1OC,-75,-0.41,4,13,1.8,0.9
CCOC(=O)c1cc2c(ccn2C)n1Cc1ccccc1C,12,-1.7,1,35,0.9,0.6
Cc1ccnc(NS(=O)(=O)c2ccc(NS(=O)(=O)Cc3ccccc3)cc2)n1,5,0.63,1,-6,0.9,1.1
CCn1c(SCC(=O)c2ccc(Cl)cc2)nnc1-c1ccoc1C,26,-0.14,5,66*,0.7,0.3
Cc1cc(C(=O)CN2C(=O)NC(c3ccccc3)(c3ccccc3)C2=O)c(C)n1Cc1ccccc1,70*,-5*,9,29,0.3,0.7
Cc1ccc(S(=O)(=O)N2CCN(CC(=O)NC3CCCc4ccccc43)CC2)c(C)c1 (stereo unspecified),-4,-2.4,2,52*,1,0.5
Cc1nn(C)c(Oc2ccccc2)c1CCNS(=O)(=O)c1ccc(Cl)cc1,80*,-6.9*,8,97*,0.2,0
CCN1CCCC1CNC(=O)c1ccc(CS(=O)(=O)c2ccccc2C)o1 (stereo unspecified),-14,0.88,x,-12,1.1,1.1
SMILES,CYP2C9 inhib,Cav32 inh,Rev-RRE block,CYP2C19 inhib,CYP2C9 activ,CYP2C19 activ
CCNC(=O)CSc1nnc(-c2ccc(OC)cc2)n1CC(C)C,21,x,4,11,0.8,0.9
CN(c1ccccc1)S(=O)(=O)c1ccc(C(=O)Nc2nccs2)cc1,6,-0.034,-1,-6,0.9,1.1
O=C(NCCc1ccccc1)C1CCCN(C(=O)NC2CCCCC2)C1 (stereo unspecified),4,2.1,-2,-12,1,1.1
O=C(NCCSc1c[nH]c2ccccc12)c1ccc2c(c1)OCO2,x,-3.6,x,x,x,x
CC(C)CN(CC(C)C)C(=O)Cc1coc2ccc3ccccc3c12,12,-4.9*,2,40,0.9,0.6
CC1CCN(S(=O)(=O)c2ccc(S(=O)(=O)N3CCCN(Cc4ccccc4)C3)cc2)CC1,x,x,5,x,x,x
C=CCC(NCc1ccccc1)c1ccc(C)o1 (stereo unspecified),x,0.25,2,x,x,x
CC(=O)N1CCc2cc(S(=O)(=O)NC(Cc3ccccc3)C(=O)NC3CCCCCC3)ccc21 (stereo unspecified),53*,-0.39,11,35,0.5,0.7
CCOc1ccccc1C1C(C#N)=C(N)SC(N)=C1C#N,-7,x,37*,52*,1.1,0.5
